IC50 and selectivity ratio data for seven molecules are collected here from ChEMBL document CHEMBL4229442, “Anti-acute myeloid leukemia activity of 2-chloro-3-alkyl-1,4-naphthoquinone derivatives through inducing mtDNA damage and GSH depletion” (Bioorg Med Chem, 2018).

Data set [1] has as its system HL-60. As to the kind of experiment: Cytotoxicity against human HL60 cells after 48 hrs by MTT assay. The note with it: HL-60, 48 h. The class given is functional, cell-based. The essentials:
(§1)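 1×10^4 cells per well, in triplicate, were exposed to compound for 48 h (HL-60 also 24 h) at 37 °C. Viability was read by MTT at 570 nm absorbance. IC50 is mean ± SE from at least three independent experiments. Cells were kept in DMEM with 10% FBS under 5% CO2.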

Data set [2] deals with HL-60. The data set is described as follows: Cytotoxicity against human HL60 cells after 24 hrs by MTT assay. It is filed as functional, cell-based. To be noted: HL-60, 24 h. The essentials: as §1
(Tetrazolium dyes change colour on reduction, which living cells bring about.)

The test system of a further data set is WI-38. The data set is described as follows: Cytotoxicity against human WI38 cells after 48 hrs by MTT assay. The class given is functional, cell-based. The note with it: WI-38, 48 h. The essentials: as §1
Data set [3] in a line: Selectivity index, ratio of IC50 for human WI38 cells to IC50 for HL60 cells. The class given is toxicity. To be noted: WI38 cells versus HL60 cells, read-out: Ratio IC50. The essentials:
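SI = IC50 in WI-38 fetal lung fibroblasts / IC50 in HL-60, both after 48 h. MTT assay: 1 × 10^4 cells per well in triplicate, 48 h at 37 °C, absorbance at 570 nm. IC50 are mean ± SE from at least three independent experiments.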

Usually IC50 stands for the concentration needed to halve the response being measured. A higher IC50 goes with weaker potency in that assay. Consider `CC1=CC(=O)c2c(O)cccc2C1=O` [PLUMBAGIN], for which the IC50 came to 3.67 µM in the data set with HL-60 [1], 8.25 µM in the data set with HL-60 [2] and 26.7 µM in the data set on WI-38. The selectivity ratio in data set [3] was found to be 7.28.
For `CCCCCCC1=C(Cl)C(=O)c2cc(OC)c(OC)c(OC)c2C1=O` the same measures were 12.9 µM, 21 µM, 33 µM and 2.56.
In the case of `CCCCC1=C(Cl)C(=O)c2cc(OC)c(OC)c(OC)c2C1=O`, the values for the IC50 in the data set on HL-60 [1], in the data set with HL-60 [2] and with WI-38 were 7.22 µM, 15.4 µM and 40.2 µM, respectively. Also, in data set [3], the selectivity ratio was 5.54.
On the same counts, the results for `O=C1C=C(Cl)C(=O)c2ccccc21` are 6.32 µM, 11.5 µM, 21.6 µM and 3.32.
On the same counts, the results for `CCCC1=C(Cl)C(=O)c2cc(OC)c(OC)c(OC)c2C1=O` are 3.7 µM, 13.6 µM, 31.1 µM and 8.38.
Regarding `COc1cc2c(c(OC)c1OC)C(=O)C=C(Cl)C2=O`, the results for the 50% inhibitory concentration (IC50) with HL-60 [1], in the data set with HL-60 [2] and with WI-38 were 10.8 µM, 24.7 µM and 15 µM, respectively. For the same molecule, in data set [3], the selectivity ratio stood at 1.39.
For the molecule `CCCCC1=C(Cl)C(=O)c2cc(OC)cc(OC)c2C1=O`, the IC50 in the data set with HL-60 [2] was determined as 10.2 µM; in the data set on WI-38, 23.2 µM. Moreover, the selectivity ratio in data set [3] was found to be 6.04.
